In brackets after ≈: the same amount, converted by molar mass. Activity calls are given as the source filed them.
Tests used:
[1] = AUC in human at 7.5 mg/kg, iv administered every 24 hrs; type: ADME, organism-based; design: dose 7.5 mg/kg, route intravenous; conditions: plasma
Staphylococcus aureus [2] = experiment: Antibacterial activity against glycopeptide-intermediate resistant Staphylococcus aureus ATCC 700788 by microbroth dilution method; type: functional
In short: (§1)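 MIC and MBC were determined by broth microdilution in cation-adjusted Mueller-Hinton broth per CLSI guidelines. S. aureus ATCC 29213 served as the control strain. Strains were stored frozen in skim milk at −80°C and subcultured on 5% sheep blood Columbia agar before each run.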

Staphylococcus aureus [3] = experiment: Antibacterial activity against glycopeptide-intermediate resistant Staphylococcus aureus HIP 5836 isolate infected New Zealand white rabbit endocarditis model assessed as sterile bacterial vegetation at 10 mg/kg, iv administered every 24 hrs for 2 days; type: functional
In short: (§2)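 After 24 h they were inoculated i.v. through the ear vein with 1 ml of 7 × 10⁵ CFU/ml. Bacteremia was confirmed at 18 h, after which animals were randomized. Human-like kinetics were delivered by computer-controlled pump through a cava catheter for 48 h. Animals were killed 6 drug half-lives later. Aortic vegetations were weighed, homogenized and cultured quantitatively on plates, with broth culture for 1 week. Results are median log₁₀ CFU/g: 2 for broth-only growth, 0 for sterile. Sterility rates were compared by Fisher's exact test.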

Staphylococcus aureus [4] = experiment: Antibacterial activity against glycopeptide-intermediate resistant Staphylococcus aureus HIP 5836 isolate assessed as reduction of bacterial count after 24 hrs by time kill curve study; type: functional
In short: (§3)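 Duplicate time-kill curves followed CLSI criteria with an inoculum of 10⁵ CFU/ml. Viable counts were taken at 0, 4 and 24 h. Bactericidal activity was defined as a ≥3 log₁₀ CFU/ml drop at 24 h versus the starting inoculum.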

Staphylococcus aureus [5] = experiment: Antibacterial activity against glycopeptide-intermediate resistant Staphylococcus aureus HIP 5836 isolate by microbroth dilution method; type: functional; in short: as §1
[6] = Cmax in rabbit at 10 mg/kg, iv administered once daily; type: ADME, organism-based, Oryctolagus cuniculus; design: dose 10 mg/kg, route intravenous; conditions: in vivo
[7] = Terminal half life in human at 10 mg/kg, iv administered every 24 hrs; type: ADME, organism-based; design: dose 10 mg/kg, route intravenous; conditions: in vivo
Staphylococcus aureus [8] = experiment: Antibacterial activity against glycopeptide-intermediate resistant Staphylococcus aureus ATCC 700788 infected New Zealand white rabbit endocarditis model assessed as bacterial count per gram of microbial vegetation at 10 mg/kg, iv administered every 24 hrs for 2 days; type: functional; in short: as §2
[9] = AUC in human at 10 mg/kg, iv administered every 24 hrs; type: ADME, organism-based; design: dose 10 mg/kg, route intravenous; conditions: plasma
Oryctolagus cuniculus [10] = experiment: Protein binding in rabbit at 15 mg/kg, iv; type: ADME, organism-based; design: dose 15 mg/kg, route intravenous; conditions: in vivo
[11] = Cmax in rabbit at 7.5 mg/kg, iv administered once daily; type: ADME, organism-based, Oryctolagus cuniculus; design: dose 7.5 mg/kg, route intravenous; conditions: in vivo
In short: (§4)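 A computer-controlled pump infused telavancin at precalculated flow rates to reproduce the human 7.5 mg/kg i.v. once-daily serum profile. Plasma levels were measured by validated LC-MS/MS (n = 3 or 5).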

[12] = Terminal half life in human at 7.5 mg/kg, iv administered every 24 hrs; type: ADME, organism-based; design: dose 7.5 mg/kg, route intravenous; conditions: in vivo
[13] = Terminal half life in rabbit at 15 mg/kg, iv; type: ADME, organism-based, Oryctolagus cuniculus; design: dose 15 mg/kg, route intravenous; conditions: in vivo
In short: (§5)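 Healthy rabbits (n = 5) received telavancin at 15 mg/kg i.v. Blood was drawn through a carotid artery catheter. Plasma telavancin was measured by a validated LC-MS/MS method with a lower limit of quantitation of 0.25 μg/ml. The first-order elimination constant, β-phase half-life and AUC were derived from the concentration-time data.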

Staphylococcus aureus [14] = experiment: Antibacterial activity against glycopeptide-intermediate resistant Staphylococcus aureus ATCC 700788 infected New Zealand white rabbit endocarditis model assessed as sterile bacterial vegetation at 10 mg/kg, iv administered every 24 hrs for 2 days; type: functional; in short: as §2
[15] = AUC in rabbit at 7.5 mg/kg, iv administered once daily; type: ADME, organism-based, Oryctolagus cuniculus; design: dose 7.5 mg/kg, route intravenous; conditions: plasma; in short: as §4
Staphylococcus aureus [16] = experiment: Antibacterial activity against glycopeptide-intermediate resistant Staphylococcus aureus ATCC 700788 assessed as reduction of bacterial count after 24 hrs by time kill curve study; type: functional; in short: as §3
[17] = Ratio of AUC in rabbit at 7.5 mg/kg, iv qd to MIC for Staphylococcus aureus HIP 5836 isolate; type: functional
In short: (§6)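 The AUC came from the rabbit infusion simulating human 7.5 mg/kg i.v. once daily. It was divided by each strain's MIC. MICs were determined by CLSI broth microdilution in cation-adjusted Mueller Hinton broth, with S. aureus ATCC 29213 as the control strain.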

[18] = AUC in rabbit at 15 mg/kg, iv; type: ADME, organism-based, Oryctolagus cuniculus; design: dose 15 mg/kg, route intravenous; conditions: plasma; in short: as §5
[19] = Terminal half life in rabbit at 7.5 mg/kg, iv administered once daily; type: ADME, organism-based, Oryctolagus cuniculus; design: dose 7.5 mg/kg, route intravenous; conditions: in vivo; in short: as §4
Homo sapiens [20] = experiment: Protein binding in human at 10 mg/kg, iv administered every 24 hrs; type: ADME, organism-based; design: dose 10 mg/kg, route intravenous; conditions: in vivo
Staphylococcus aureus [21] = experiment: Antibacterial activity against glycopeptide-intermediate resistant Staphylococcus aureus HIP 5836 isolate infected New Zealand white rabbit endocarditis model assessed as survival at 10 mg/kg, iv administered every 24 hrs for 2 days; type: functional; in short: as §2
Oryctolagus cuniculus [22] = experiment: Protein binding in rabbit at 10 mg/kg, iv; type: ADME, organism-based; design: dose 10 mg/kg, route intravenous; conditions: in vivo
[23] = Cmax in human at 7.5 mg/kg, iv administered every 24 hrs; type: ADME, organism-based; design: dose 7.5 mg/kg, route intravenous; conditions: in vivo
Staphylococcus aureus [24] = experiment: Antibacterial activity against glycopeptide-intermediate resistant Staphylococcus aureus HIP 5836 isolate infected New Zealand white rabbit endocarditis model assessed as bacterial count per gram of microbial vegetation at 10 mg/kg, iv administered every 24 hrs for 2 days; type: functional; in short: as §2
Homo sapiens [25] = experiment: Protein binding in human at 7.5 mg/kg, iv administered every 24 hrs; type: ADME, organism-based; design: dose 7.5 mg/kg, route intravenous; conditions: in vivo
[26] = Ratio of AUC in rabbit at 7.5 mg/kg, iv qd to MIC for Staphylococcus aureus ATCC 700788; type: functional; in short: as §6
Staphylococcus aureus [27] = experiment: Antibacterial activity against glycopeptide-intermediate resistant Staphylococcus aureus ATCC 700788 infected New Zealand white rabbit endocarditis model assessed as survival at 10 mg/kg, iv administered every 24 hrs for 2 days; type: functional; in short: as §2
[28] = AUC in rabbit at 1 g, iv administered twice daily; type: ADME, organism-based, Oryctolagus cuniculus; conditions: plasma
In short: (§7)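 Rabbits carried a carotid artery catheter for blood sampling and a jugular-to-cava catheter for infusion. A computer-controlled pump delivered the drug to simulate the human profile of 1 g i.v. twice daily. Vancomycin was measured by latex-boosted immunoturbidimetry, detection limit 0.8 μg/ml. Rabbits per group: n = 3 or 5.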

[29] = AUC in rabbit at 25 mg/kg, iv; type: ADME, organism-based, Oryctolagus cuniculus; design: dose 25 mg/kg, route intravenous; conditions: plasma
In short: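 Five healthy rabbits received a 25 mg/kg i.v. dose through a jugular-to-cava catheter. Blood was drawn through a carotid catheter at 0, 0.25, 0.5, 1, 2, 3, 4, 5 and 6 h. Plasma vancomycin was measured by latex-boosted immunoturbidimetry, detection limit 0.8 μg/ml. Elimination rate, half-life and AUC were reported as mean ± variation.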

[30] = Ratio of AUC in rabbit at 1 g, iv bid to MIC for Staphylococcus aureus ATCC 700788; type: functional
In short: (§8)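 A computer-controlled pump infused vancomycin to mimic the human 1 g i.v. every-12-h profile. Blood was drawn at 0–6 h after infusion start. Vancomycin was measured by latex-boosted immunoturbidimetry (detection limit 0.8 μg/ml). AUC was divided by the MIC, determined by CLSI broth microdilution in cation-adjusted Mueller-Hinton broth.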

Staphylococcus aureus [31] = experiment: Antibacterial activity against glycopeptide-intermediate resistant Staphylococcus aureus HIP 5836 isolate infected New Zealand white rabbit endocarditis model assessed as bacterial count per gram of microbial vegetation at 1 g, iv administered every 12 hrs for 2 days
[32] = Terminal half life in human at 1 g, iv administered every 12 hrs; type: ADME, organism-based; conditions: in vivo
[33] = Terminal half life in rabbit at 1 g, iv administered twice daily; type: ADME, organism-based, Oryctolagus cuniculus; conditions: in vivo; in short: as §7
[34] = Ratio of AUC in rabbit at 1 g, iv bid to MIC for Staphylococcus aureus HIP 5836 isolate; type: functional; in short: as §8
Staphylococcus aureus [35] = experiment: Antibacterial activity against glycopeptide-intermediate resistant Staphylococcus aureus ATCC 700788 infected New Zealand white rabbit endocarditis model assessed as bacterial count per gram of microbial vegetation at 1 g, iv administered every 12 hrs for 2 days
[36] = Protein binding in human at 1 g, iv administered every 12 hrs; type: ADME, organism-based; conditions: in vivo, read-out: PB
[37] = Cmax in human at 1 g, iv administered every 12 hrs; type: ADME, organism-based; design: dose 1 g, route intravenous; conditions: in vivo
[38] = AUC in human at 1 g, iv administered every 12 hrs; type: ADME, organism-based; conditions: plasma
[39] = Cmax in rabbit at 1 g, iv administered twice daily; type: ADME, organism-based, Oryctolagus cuniculus; design: dose 1 g, route intravenous; conditions: in vivo; in short: as §7

## CCCCCCCCCCNCCN[C@@]1(C)C[C@H](O[C@H]2[C@H](Oc3c4cc5cc3Oc3ccc(cc3Cl)[C@@H](O)[C@@H](NC(=O)[C@@H](CC(C)C)NC)C(=O)N[C@@H](CC(N)=O)C(=O)N[C@H]5C(=O)N[C@H]3C(=O)N[C@H](C(=O)N[C@H](C(=O)O)c5cc(O)c(CNCP(=O)(O)O)c(O)c5-c5cc3ccc5O)[C@H](O)c3ccc(c(Cl)c3)O4)O[C@H](CO)[C@@H](O)[C@@H]2O)O[C@@H](C)[C@H]1O [TELAVANCIN]
[1]
  AUC at 24 h: 604 µg·h/mL
Staphylococcus aureus [2]
  MBC: 4 µg/mL (≈ 2.28 µM)
  MIC: 1 µg/mL (≈ 0.57 µM)
Staphylococcus aureus [3]
  Activity: 31%
Staphylococcus aureus [4]
  log10CFU/ml: 2
Staphylococcus aureus [5]
  MBC: 8 µg/mL (≈ 4.56 µM)
  MIC: 4 µg/mL (≈ 2.28 µM)
[6]
  Cmax: 114 µg/mL
[7]
  half-life: 7.41 h
Staphylococcus aureus [8]
  log10cfu: 4.6
[9]
  AUC at 24 h: 785 µg·h/mL
Oryctolagus cuniculus [10]
  Activity: 90%
[11]
  Cmax: 90 µg/mL
[12]
  half-life: 6.18 h
[13]
  half-life: 1.2 h
Staphylococcus aureus [14]
  Activity: 37%
[15]
  AUC: 638 µg·h/mL
Staphylococcus aureus [16]
  log10CFU/ml: 2
[17]
  RatioAUC/MIC: 159.5
[18]
  AUC: 270 µg·h/mL
[19]
  half-life: 4.6 h
Homo sapiens [20]
  Activity: 90%
Staphylococcus aureus [21]
  Activity: 94%
Oryctolagus cuniculus [22]
  Activity: 90%
[23]
  Cmax: 89 µg/mL
Staphylococcus aureus [24]
  log10cfu: 4.4
Homo sapiens [25]
  Activity: 90%
[26]
  RatioAUC/MIC: 638
Staphylococcus aureus [27]
  Activity: 94%

## CN[C@H](CC(C)C)C(=O)N[C@H]1C(=O)N[C@@H](CC(N)=O)C(=O)N[C@H]2C(=O)N[C@H]3C(=O)N[C@H](C(=O)N[C@H](C(=O)O)c4cc(O)cc(O)c4-c4cc3ccc4O)[C@H](O)c3ccc(c(Cl)c3)Oc3cc2cc(c3O[C@@H]2O[C@H](CO)[C@@H](O)[C@H](O)[C@H]2O[C@H]2C[C@](C)(N)[C@H](O)[C@H](C)O2)Oc2ccc(cc2Cl)[C@H]1O [VANCOMYCIN]
[28]
  AUC: 299 µg·h/mL
Staphylococcus aureus [2]
  MBC: 128 µg/mL (≈ 88.3 µM)
  MIC: 8 µg/mL (≈ 5.52 µM)
[29]
  AUC: 101 µg·h/mL
[30]
  RatioAUC/MIC: 37.3
Staphylococcus aureus [4]
  Activity: Active
Staphylococcus aureus [5]
  MBC: 128 µg/mL (≈ 88.3 µM)
  MIC: 8 µg/mL (≈ 5.52 µM)
Staphylococcus aureus [31]
  log10cfu: 6.7
[32]
  half-life: 4.6 h
Staphylococcus aureus [16]
  Activity: Active
[33]
  half-life: 3.8 h
[34]
  RatioAUC/MIC: 37.3
Staphylococcus aureus [35]
  log10cfu: 6.6
[36]
  fraction unbound at 12 h: 0.5
[37]
  Cmax: 52 µg/mL
[38]
  AUC at 12 h: 359 µg·h/mL
[39]
  Cmax: 46 µg/mL

Reference: ChEMBL document CHEMBL1157365, “Efficacy of telavancin in the treatment of experimental endocarditis due to glycopeptide-intermediate Staphylococcus aureus” (Antimicrob Agents Chemother, 2007)
